According to ChEMBL document CHEMBL1152507, “An extended study of dimeric phenyl tropanes” (Bioorg Med Chem, 2009):

What was measured:
[1] = target: Sodium-dependent dopamine transporter (Homo sapiens, UniProt Q01959); test: Displacement of [125I]methyl 3-(4-iodophenyl)-8-methyl-8-aza-bicyclo[3.2.1]octane-2-carboxylate from human recombinant DAT expressed in african green monkey COS1 cells by liquid scintillation counting; type: cell-based, COS-1
How it was run: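 Membranes from COS-1 cells stably expressing cloned human transporter; cells scraped, homogenized in ice-cold 150 mM NaCl/50 mM Tris/20 mM EDTA, pelleted at 12,000g, resuspended in PBSCM, stored at -80 °C. 5 µg protein/well incubated with test drug and 0.1–0.25 nM 125I-radioligand for 1 h at 20 °C. Filtered on PEI-presoaked GF/B filters, washed thrice with ice-cold water.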

[2] = target: Sodium-dependent serotonin transporter (Homo sapiens, UniProt P31645); test: Displacement of [125I]methyl 3-(4-iodophenyl)-8-methyl-8-aza-bicyclo[3.2.1]octane-2-carboxylate from human recombinant SERT expressed in african green monkey COS1 cells by liquid scintillation counting; type: cell-based, COS-1
Sodium-dependent serotonin transporter, sequence (P31645 whole entry): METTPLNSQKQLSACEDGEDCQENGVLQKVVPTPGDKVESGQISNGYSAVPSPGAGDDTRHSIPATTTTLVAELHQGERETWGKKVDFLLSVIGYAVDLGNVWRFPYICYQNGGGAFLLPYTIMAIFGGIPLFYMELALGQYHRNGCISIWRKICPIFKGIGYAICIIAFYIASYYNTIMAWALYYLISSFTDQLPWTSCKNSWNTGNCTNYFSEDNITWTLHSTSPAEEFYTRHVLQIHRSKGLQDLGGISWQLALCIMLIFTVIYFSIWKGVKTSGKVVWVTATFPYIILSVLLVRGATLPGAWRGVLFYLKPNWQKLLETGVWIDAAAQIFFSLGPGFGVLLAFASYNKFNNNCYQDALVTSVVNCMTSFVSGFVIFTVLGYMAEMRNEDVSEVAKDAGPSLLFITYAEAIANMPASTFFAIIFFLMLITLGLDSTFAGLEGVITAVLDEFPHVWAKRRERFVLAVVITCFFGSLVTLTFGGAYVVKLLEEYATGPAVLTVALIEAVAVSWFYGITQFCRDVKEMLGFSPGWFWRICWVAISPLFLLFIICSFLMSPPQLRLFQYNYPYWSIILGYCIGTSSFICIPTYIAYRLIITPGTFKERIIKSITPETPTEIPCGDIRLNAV
How it was run: (§1)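 Membranes from COS-1 cells stably expressing cloned human transporter; cells scraped, homogenized in ice-cold 150 mM NaCl/50 mM Tris/20 mM EDTA, pelleted at 12,000g, resuspended in PBSCM, stored at -80 °C. Filtered on PEI-presoaked GF/B filters, washed thrice with ice-cold water.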

[3] = target: Sodium-dependent noradrenaline transporter (Homo sapiens, UniProt P23975); test: Displacement of [125I]methyl 3-(4-iodophenyl)-8-methyl-8-aza-bicyclo[3.2.1]octane-2-carboxylate from human recombinant NET expressed in african green monkey COS1 cells by liquid scintillation counting; type: cell-based, COS-1; how it was run: as §1
Sodium-dependent noradrenaline transporter, sequence (P23975 whole entry): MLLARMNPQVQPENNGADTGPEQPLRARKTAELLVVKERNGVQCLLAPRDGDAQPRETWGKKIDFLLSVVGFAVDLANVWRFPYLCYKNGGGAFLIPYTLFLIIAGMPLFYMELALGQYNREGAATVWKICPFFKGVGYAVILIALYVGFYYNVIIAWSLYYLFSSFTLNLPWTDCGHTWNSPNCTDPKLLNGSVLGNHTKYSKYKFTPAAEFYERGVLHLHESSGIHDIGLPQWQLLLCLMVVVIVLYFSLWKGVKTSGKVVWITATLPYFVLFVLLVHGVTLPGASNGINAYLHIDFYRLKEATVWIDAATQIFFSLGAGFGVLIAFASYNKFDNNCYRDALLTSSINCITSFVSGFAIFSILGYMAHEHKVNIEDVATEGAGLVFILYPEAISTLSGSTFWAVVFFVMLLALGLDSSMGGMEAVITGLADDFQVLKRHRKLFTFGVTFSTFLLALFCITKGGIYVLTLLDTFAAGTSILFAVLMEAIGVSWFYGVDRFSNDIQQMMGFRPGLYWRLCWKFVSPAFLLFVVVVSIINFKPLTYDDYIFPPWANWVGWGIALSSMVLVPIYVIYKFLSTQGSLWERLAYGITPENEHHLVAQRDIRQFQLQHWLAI

[4] = organism: Homo sapiens; test: Selectivity ratio of Ki for human SERT to Ki for human DAT
[5] = organism: Homo sapiens; test: Selectivity ratio of Ki for human NET to Ki for human DAT

Sodium-dependent dopamine transporter, sequence (Q01959 whole entry): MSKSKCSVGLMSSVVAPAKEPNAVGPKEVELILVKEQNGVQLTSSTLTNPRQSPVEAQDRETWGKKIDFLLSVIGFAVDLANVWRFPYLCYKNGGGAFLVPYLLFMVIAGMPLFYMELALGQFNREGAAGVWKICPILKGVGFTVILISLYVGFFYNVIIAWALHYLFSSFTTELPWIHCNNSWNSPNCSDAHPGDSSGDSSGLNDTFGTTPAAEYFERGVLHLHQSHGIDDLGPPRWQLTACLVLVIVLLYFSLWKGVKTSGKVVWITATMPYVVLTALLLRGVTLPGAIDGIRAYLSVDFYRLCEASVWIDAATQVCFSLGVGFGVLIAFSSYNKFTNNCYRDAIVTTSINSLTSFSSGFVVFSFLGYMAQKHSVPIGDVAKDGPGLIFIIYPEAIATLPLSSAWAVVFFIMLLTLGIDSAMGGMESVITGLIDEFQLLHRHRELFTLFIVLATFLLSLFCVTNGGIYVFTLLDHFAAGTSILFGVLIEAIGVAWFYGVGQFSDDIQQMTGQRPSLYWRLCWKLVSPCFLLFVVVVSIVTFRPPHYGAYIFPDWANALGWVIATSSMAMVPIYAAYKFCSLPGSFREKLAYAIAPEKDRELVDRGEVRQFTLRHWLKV

Row | Compound | Ki [1] [µM] | Ki [2] [µM] | Ki [3] [µM] | Ratio Ki [4] | Ratio Ki [5]
1 | CN1C2CCC1[C@@H](C(=O)N[C@H]1CC[C@H](NC(=O)[C@H]3C4CCC(C[C@@H]3c3ccc(Cl)cc3)N4C)CC1)[C@@H](c1ccc(Cl)cc1)C2 | 0.89 | 4 | 4.9 | 4.6 | 5.5
2 | COC(=O)[C@@H]1C2CCC(C[C@@H]1c1ccc(I)cc1)N2C (stereo partly specified) | 0.0039 | 0.0042 | 0.019 | 1.1 | 4.9
3 | CN1C2CCC1[C@@H](C(=O)NCc1ccc(CCNC(=O)[C@H]3C4CCC(C[C@@H]3c3ccc(-c5ccsc5)cc3)N4C)cc1)[C@@H](c1ccc(-c3ccsc3)cc1)C2 (stereo partly specified) | 0.16 | 0.062 | 1.3 | 0.38 | 8.2
4 | CN1C2CCC1[C@@H](C(=O)OCc1cn(CCCCCCCOC(=O)[C@H]3C4CCC(C[C@@H]3c3ccc(Cl)cc3)N4C)nn1)[C@@H](c1ccc(Cl)cc1)C2 (stereo partly specified) | 0.0039 | 0.0035 | 0.02 | 0.89 | 5.1
5 | CN1C2CCC1[C@@H](C(=O)Nc1ccc(CNC(=O)[C@H]3C4CCC(C[C@@H]3c3ccc(-c5ccsc5)cc3)N4C)cc1)[C@@H](c1ccc(-c3ccsc3)cc1)C2 (stereo partly specified) | 0.8 | 0.73 | 2.7 | 0.92 | 3.4
6 | CN1C2CCC1[C@@H](C(=O)OCc1cn(CCOC(=O)[C@H]3C4CCC(C[C@@H]3c3ccc(Cl)cc3)N4C)nn1)[C@@H](c1ccc(Cl)cc1)C2 (stereo partly specified) | 0.016 | 0.027 | 0.12 | 1.6 | 7.3
7 | CN1C2CCC1[C@@H](C(=O)OCCCCCn1ccnn1)[C@@H](c1ccc(Cl)cc1)C2 (stereo partly specified) | 0.0055 | 0.02 | 0.38 | 3.6 | 69
8 | CN1C2CCC1[C@@H](C(=O)Nc1ccc(CCNC(=O)[C@H]3C4CCC(C[C@@H]3c3ccc(-c5ccsc5)cc3)N4C)cc1)[C@@H](c1ccc(-c3ccsc3)cc1)C2 (stereo partly specified) | 0.71 | 0.34 | 3.3 | 0.48 | 4.6
9 | CN1C2CCC1[C@@H](C(=O)Nc1ccc(NC(=O)[C@H]3C4CCC(C[C@@H]3c3ccc(Cl)cc3)N4C)cc1)[C@@H](c1ccc(Cl)cc1)C2 | 0.69 | 3.2 | 5.4 | 4.6 | 7.8
10 | CN1C2CCC1[C@@H](C(=O)Nc1ccc(NC(=O)[C@H]3C4CCC(C[C@@H]3c3ccc(-c5ccsc5)cc3)N4C)cc1)[C@@H](c1ccc(-c3ccsc3)cc1)C2 | 0.21 | 0.27 | 1.9 | 1.3 | 9.4
11 | CN1C2CCC1[C@@H](C(=O)NCc1cccc(CNC(=O)[C@H]3C4CCC(C[C@@H]3c3ccc(-c5ccsc5)cc3)N4C)c1)[C@@H](c1ccc(-c3ccsc3)cc1)C2 | 0.23 | 0.86 | 1.2 | 3.7 | 5.1
12 | CN1C2CCC1[C@@H](C(=O)OCc1cn(CCCCCCOC(=O)[C@H]3C4CCC(C[C@@H]3c3ccc(Cl)cc3)N4C)nn1)[C@@H](c1ccc(Cl)cc1)C2 (stereo partly specified) | 0.001 | 0.00086 | 0.0085 | 0.86 | 8.5
13 | CN1C2CCC1[C@@H](C(=O)NCc1ccc(CNC(=O)[C@H]3C4CCC(C[C@@H]3c3ccc(-c5ccsc5)cc3)N4C)cc1)[C@@H](c1ccc(-c3ccsc3)cc1)C2 | 0.093 | 0.16 | 0.62 | 1.7 | 6.7
14 | CN1C2CCC1[C@@H](C(=O)NCc1ccc(CCNC(=O)[C@H]3C4CCC(C[C@@H]3c3ccc(Cl)cc3)N4C)cc1)[C@@H](c1ccc(Cl)cc1)C2 (stereo partly specified) | 0.02 | 0.065 | 0.1 | 3.3 | 5.2
15 | CN1C2CCC1[C@@H](C(=O)NCCC1CCN(C(=O)[C@H]3C4CCC(C[C@@H]3c3ccc(Cl)cc3)N4C)CC1)[C@@H](c1ccc(Cl)cc1)C2 (stereo partly specified) | 0.18 | 2.5 | 0.44 | 14 | 2.5
16 | COC(=O)[C@@H]1C2CCC(C[C@@H]1c1ccc(-c3ccsc3)cc1)N2C (stereo partly specified) | 0.0025 | 0.00058 | 0.026 | 0.24 | 10
17 | CN1C2CCC1[C@@H](C(=O)N[C@H]1CC[C@H](NC(=O)[C@H]3C4CCC(C[C@@H]3c3ccc(-c5ccsc5)cc3)N4C)CC1)[C@@H](c1ccc(-c3ccsc3)cc1)C2 | 1.3 | 0.81 | 5 | 0.62 | 3.8
18 | CN1C2CCC1[C@@H](C(=O)Nc1ccc(CNC(=O)[C@H]3C4CCC(C[C@@H]3c3ccc(Cl)cc3)N4C)cc1)[C@@H](c1ccc(Cl)cc1)C2 (stereo partly specified) | 0.021 | 1.5 | 0.81 | 74 | 39
19 | CN1C2CCC1[C@@H](C(=O)Nc1ccc(CCNC(=O)[C@H]3C4CCC(C[C@@H]3c3ccc(Cl)cc3)N4C)cc1)[C@@H](c1ccc(Cl)cc1)C2 (stereo partly specified) | 0.0066 | 2.6 | 0.18 | 390 | 27
20 | COC(=O)[C@@H]1C2CCC(C[C@@H]1c1ccc(Cl)cc1)N2C (stereo partly specified) | 0.0027 |  |  |  | 
21 | CN1C2CCC1[C@@H](C(=O)NCCCCCCCCNC(=O)[C@H]1C3CCC(C[C@@H]1c1ccc(-c4ccsc4)cc1)N3C)[C@@H](c1ccc(-c3ccsc3)cc1)C2 | 0.69 | 0.47 | 1.7 | 0.68 | 2.4
22 | CN1C2CCC1[C@@H](C(=O)NCCCCCCCCCCNC(=O)[C@H]1C3CCC(C[C@@H]1c1ccc(-c4ccsc4)cc1)N3C)[C@@H](c1ccc(-c3ccsc3)cc1)C2 | 0.35 | 0.25 | 1.5 | 0.72 | 4.4
23 | CN1C2CCC1[C@@H](C(=O)NCCCCCCNC(=O)[C@H]1C3CCC(C[C@@H]1c1ccc(-c4ccsc4)cc1)N3C)[C@@H](c1ccc(-c3ccsc3)cc1)C2 | 0.54 | 2.1 | 2.2 | 4 | 4
